Values belong to the compound of their own block, whether it stands above or below them.
How the values were obtained:
[1] = Dissociation constant, pKa of the compound; type: physicochemical
[2] = Secretory transport of the compound through transepithelial human Caco2 model; type: ADME, cell-based; conditions: Caco-2
[3] = Chemical stability of the compound in borate buffered saline assessed as half life of cyclization at pH 6.28; type: physicochemical
Procedure, shortened: (§1)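 Lactamization of the amino intermediate in borate-buffered saline, pH range 5–8, 37 °C, ionic strength 0.12 (figure legend gives I = 0.05). Parent loss and formation of parent drug and dihydroquinolone followed by HPLC, validated at 1.1–16.6 µM. Apparent first-order rate constants fitted by nonlinear regression, three determinations per pH; half-lives derived from these constants.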

[4] = Chemical stability of the compound in borate buffered saline assessed as half life of cyclization at pH 6.4; type: physicochemical; procedure, shortened: as §1
[5] = Chemical stability of the compound in borate buffered saline assessed as half life of cyclization at pH 6.2; type: physicochemical; procedure, shortened: as §1
[6] = Chemical stability of the compound in borate buffered saline assessed as half life of cyclization at pH 5.52; type: physicochemical; procedure, shortened: as §1
[7] = Chemical stability of the compound in borate buffered saline assessed as half life of cyclization at pH 6.11; type: physicochemical; procedure, shortened: as §1
[8] = Chemical stability of the compound in borate buffered saline assessed as half life of cyclization at pH 6; type: physicochemical; procedure, shortened: as §1
[9] = Chemical stability of the compound in borate buffered saline assessed as half life of cyclization at pH 7.4; type: physicochemical; procedure, shortened: as §1
[10] = Chemical stability of the compound in borate buffered saline assessed as half life of cyclization at pH 7; type: physicochemical; procedure, shortened: as §1

pKa [1]: 4.9
SMILES: CCC(=O)NS(=O)(=O)c1ccc(-c2c(-c3ccccc3)noc2C)cc1 [PARECOXIB]

Papp B→A [2]: 12.4 ×10⁻⁶ cm/s
SMILES: Cc1ccc(-c2cc(C(F)(F)F)nn2-c2ccc(S(N)(=O)=O)cc2)cc1 [CELECOXIB]

half-life [3]: 41.2 min
half-life [4]: 60.3 min
half-life [5]: 29.5 min
half-life [6]: 10.2 min
half-life [7]: 15.2 min
half-life [8]: 10.9 min
half-life [9]: 632 min
half-life [10]: 130 min
SMILES: Cc1ccc(-c2cc(C(F)(F)F)nn2-c2ccc(S(=O)(=O)NC(=O)CCc3ccccc3N)cc2)cc1
